# Compound activity from PubChem BioAssay.
# Yeast life ext = extends the lifespan of yeast | AID 775 | S. cerevisiae growth with nicotinamide, OD615; deaD strain in restrictive glucose medium | inhibition of the nicotinamide effect, % at 10 µM | hit rate 0.68% among 130,000;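 active = inhibition above a set limit, placed 3 SD over the median of all compounds, cut at about 26% in these data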;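 note: 0% = nicotinamide-treated wells and 100% = cells grown without nicotinamide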
#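 Assay system: engineered S. cerevisiae DeaD replicative-lifespan strain, galactose-grown log-phase cells; medium: restrictive CSMM-D dextrose medium; also added: nicotinamide, 1.5 mM, co-present with compound; schedule: 48 h compound exposure at 30 °C, humidified; detection: absorbance at 615 nm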
# RAM inhibit = inhibitors of the yeast RAM network. S. cerevisiae dse1pr::URA3 reporter, 5-FOA growth OD615, 2 d; analog-sensitive cbk1-as2 kinase mutant strain. inhibition, % at 50 µM. hit rate 1.8% among 190,000. AID 868;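 active = inhibition above a set limit, 3 SD over mean compound inhibition, cut at about 8.4% in these data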;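 note: 0% = DMSO-only wells with no growth and 100% = 10 µM 1-NA-PP1 full growth; inhibition rescues growth on 5-FOA so higher OD means more RAM inhibition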
# Measles CPE = protection of cells from measles virus; Measles virus-infected cells, CPE protection, absorbance; protection (pct of control), % at 4 µM; hit rate 1.5% among 140,000; in the data active = protection mostly above about 24%, no sharp cut-off; inactive = mostly below about 26%
# BB579 growth dn = chemicals that inhibit yeast BB579 growth in restrictive medium (lifespan-shortening candidates). hit rate 0.51% among 140,000. AID 804. inhibition, % at 10 µM. S. cerevisiae BB579 growth, OD615, 48 h;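 active = inhibition above a set limit, 3 SD over the mean compound inhibition, cut at about 44% in these data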
#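 Material: Saccharomyces cerevisiae DeaD strain BB579, replicative lifespan model yeast; buffer or medium: CSMM-D restrictive synthetic medium containing dextrose (glucose); compound: 10 µM single dose, DMSO 0.25%; timing: 48 h compound exposure at 30 °C after 4 h preincubation; signal: turbidity as optical density at 615 nm; benchmarks: positive control amphotericin B 10 µg/mL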
# Starred values were filed as active, the others as inactive; . = no result shown. The list is not random: actives were taken first. Their share in the collection is about 3.8%.
SMILES,Yeast life ext,RAM inhibit,Measles CPE,BB579 growth dn
CCOc1cc(/C=N/N=C(N)N)ccc1OCc1ccc(Cl)cc1,-4.1,9.8*,1.8,-33.9
CCCCn1c(SCc2cccc([N+](=O)[O-])c2)nc2ccsc2c1=O,1.9,7.9,5.3,-22.4
CCc1nnc(NC(=O)CN2CCN(c3ccccc3F)CC2)s1,.,0.1,.,.
CSCCC(=O)N1C(C)CCCC1C(=O)O (stereo not drawn),-6.3,1.6,26.5*,-8.0
CC(C)(/C=N/NC(=O)CSCc1ccc(Cl)cc1)CCC#N,.,0.6,.,.
O=C(NCC1OCCc2ccccc21)c1cc(COc2ccc(F)cc2Cl)on1 (stereo not drawn),.,5.7,.,.
CSC(=S)NCc1cccnc1,.,0.2,.,.
CC(C)OC(=O)CSc1nnc2c(n1)[nH]c1ccc(F)cc12,.,-1.5,.,.
O=C(NCCCN1CCCC1=O)c1ccc(Cl)c(Cl)c1,.,0.7,.,.
CC1CCN(CCCNC(=O)c2ccc(Cn3c(=S)[nH]c4ccc(Br)cc4c3=O)cc2)CC1,.,0.6,.,.
COC(=O)c1c(O)c2ccccc2[nH]c1=O,40.9*,-0.4,7.7,-23.8
Cc1nn(Cc2ccccc2)c(Cl)c1C(=O)OCc1nnc(-c2ccc(Cl)cc2)o1,-7.3,8.6*,3.2,-28.0
CC(C)c1ccccc1NC(=O)C1CN(S(=O)(=O)c2ccccc2)CCN1S(=O)(=O)c1ccccc1 (stereo not drawn),2.0,8.6*,9.5,-28.9
COc1ccc(-c2noc(-c3cccc(Cl)c3)n2)cc1OC,-1.2,9.1*,4.1,-73.2
COc1cccc(-c2nn(C)c3sc(C(=O)NCc4ccc(C)o4)cc23)c1,-26.1,10.6*,18.8,-48.3
CCN(c1ccccc1)c1nc2ccsc2c(=O)s1,-13.5,8.5*,17.8,-24.1
Cc1cccc(C(=O)Nc2nc(C)c(C(=O)Nc3ccc4c(c3)CCC4)s2)c1,-15.6,8.6*,6.0,-42.1
COCCNC(=O)/C(C#N)=c1\s/c(=C\c2ccccc2OC(F)F)c(=O)n1Cc1ccccc1,.,5.2,.,.
Cc1nn2c3ccccc3nc2c2ccccc12,-12.1,0.7,14.1,78.7*
Cc1ccc(N=Nc2ccc(O)c3ncccc23)cc1,-0.5,3.3,2.9,55.4*
CC(=O)[C@H]1[C@H](c2cccc(Cl)c2)C(C#N)(C#N)[C@@H]2c3ccccc3C=CN21,44.7*,1.1,9.4,-39.3
NNC(=O)/C(=C\c1ccc(Br)cc1)NC(=O)c1cccs1,.,-0.3,.,.
Cc1occc1-c1nnc(SCC(=O)c2ccc(F)cc2)n1Cc1ccco1,-2.3,1.0,3.9,-23.6
COc1ccc(Cl)cc1NC(=O)CN1CCc2ccccc21,.,8.1,.,.
CCc1c(O)cc(=O)n(-c2ccccc2)c1-c1ccccc1,-5.4,0.9,25.9*,-48.0
SMILES,Yeast life ext,RAM inhibit,Measles CPE,BB579 growth dn
O=C(CCN1CCCCCC1)Nc1ccc(F)cc1,64.3*,0.5,2.5,-58.3
Cc1cccc(OCCNC(=O)c2cccc(Oc3ccc(C(F)(F)F)cc3[N+](=O)[O-])c2)c1,2.2,9.0*,2.7,-8.2
Cc1ccc(NC(=O)C2C(=O)N(C)c3ccccc32)cc1 (stereo not drawn),27.9*,0.3,7.6,-23.0
CC1(C)CC(=O)C2=C(C1)Nc1ccccc1NC2c1ccc2c(c1)OCO2 (stereo not drawn),-2.5,1.3,41.4*,-24.7
CN(CC(=O)Nc1ccccc1Sc1ccccc1)C1CCCCC1,.,0.6,.,.
CC1(C(=O)Nc2nnc(C(C)(C)C)s2)Cc2ccccc2C(=O)O1 (stereo not drawn),2.8,2.1,34.9,-6.3
c1ccc(Oc2cc(-c3ccccc3)nc(-c3ccccc3)n2)cc1,2.5,10.0*,6.0,-24.3
O=C(Nc1ccccc1Cl)c1ccc(COc2ccc3c(c2)CCC3)cc1,5.6,10.8*,4.5,-54.5
Cc1ccc(C)c(SCC(=O)NC(=O)NCc2ccccc2)c1,1.1,11.3*,25.8,-58.8
CC(C)(C)[C@H]1C=C(C(=O)Nc2ccccc2)O[C@@H](OCc2ccc(CO)cc2)C1,.,10.0*,.,.
CCc1cccc(N(C(=O)c2csnn2)C(C(=O)NC(C)(C)C)c2ccncc2)c1 (stereo not drawn),.,0.6,.,.
Cc1ccc(-c2nnc(Sc3nc4ccccc4o3)c3ccccc23)cc1,-3.4,0.3,9.3,-17.5
Cc1[nH]c2ccccc2c1/C=N/Nc1ccccc1[N+](=O)[O-],.,8.8*,.,.
C=CCn1c(SCC(=O)c2ccc(Cl)cc2)nnc1-c1ccc2c(c1)OCO2,10.2,4.4,3.4,-64.6
COc1ccc(Oc2c(-c3ccc(O)cc3O)n[nH]c2C)cc1,-4.8,-1.0,.,-26.3
CCOC(=O)N1CCC(N(CCN(C)C)C(=S)Nc2cc(Cl)ccc2C)CC1,.,-1.2,.,.
